Key:
[1] = molecular target: GABA-A receptor; anion channel; assay: In vitro inhibition of [3H]diazepam binding to rat cerebral cortical membrane benzodiazepine receptors
In short: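 Thrice-washed rat cerebral cortex membranes in 50 mM Tris-HCl pH 7.4 (0.5–0.6 mg/mL protein), incubated 30 min at 4 °C with 2 nM [3H]diazepam plus test compound. Stopped with ice-cold Tris, then GF/B filtration and scintillation counting. Nonspecific binding with 3 μM unlabeled diazepam or clonazepam.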

[2] = In vitro binding to GABA-A benzodiazepine receptor of rat cerebral cortical membranes
In short: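 Rat cerebral cortex homogenised in Tris-HCl (50 mM, pH 7.4), washed three times by centrifugation at 20000g, 4 °C, and resuspended at 0.5–0.6 mg protein/mL. Incubated with 2 nM [3H]diazepam, 30 min, 4 °C. Stopped with ice-cold buffer, GF/B filtered, scintillation counted. Nonspecific binding with 3 μM unlabelled diazepam or clonazepam. […] Mean of two experiments.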

Rattus norvegicus = organism: Rattus norvegicus; assay: In vitro inhibition of [3H]diazepam binding to GABA-A benzodiazepine receptor of rat cerebral cortical membranes at 50 uM; assay type: cell membranes; conditions: Membrane

Row | SMILES | Ki [1] | further results
1 | COC(=O)C1Cc2[nH]cnc2C(c2ccccc2)N1 (trans isomer) | > 50 µM | –
2 | COC(=O)C1Cc2cc(OC)c(OC)cc2CN1 (configuration not stated) | 32 µM | –
3 | COC(=O)C1Cc2[nH]cnc2C(c2c(CO)cnc(C)c2O)N1 (configuration not stated) | > 50 µM | –
4 | CN1C(=O)CN=C(c2ccccc2)c2cc(Cl)ccc21 [DIAZEPAM] | – | Kd [2]: 5.6 µM
5 | COC(=O)C1Cc2c3n(c4ccccc24)C(=O)CCC3N1Cc1ccccc1 (configuration not stated) | – | Inhibition (Rattus norvegicus): 17%
6 | COC(=O)c1cc2c(cn1)[nH]c1ccccc12 [BETA-CCM] | 0.001 µM | –
7 | CC(=O)OCc1cc2c3ccccc3nc-2c[nH]1 | 750 µM | –
8 | CCOC(=O)c1cc2c(cn1)[nH]c1ccccc12 | 0.001 µM | –
9 | OCc1cc2c3ccccc3nc-2c[nH]1 | 1.47 µM | –
10 | CC(=O)c1cc2c3ccccc3nc-2c[nH]1 | 0.058 µM | –
11 | COC(=O)c1cc2[nH]cnc2c(-c2ccccc2)n1 | 10 µM | –
12 | O=C1CCC2c3c(c4ccccc4n31)CCN2Cc1ccccc1 (configuration not stated) | 11.2 µM | –
13 | COC(=O)C1Cc2ccccc2CN1 (configuration not stated) | > 50 µM | –
14 | Cc1ncc(CO)c(C2NCCc3ncn(C)c32)c1O (configuration not stated) | > 50 µM | –
15 | O=C(O)C1Cc2[nH]cnc2C(c2ccccc2)N1 (cis isomer) | > 50 µM | –
16 | COC(=O)c1cc2[nH]cnc2cn1 | > 50 µM | –
17 | O=C(O)C1Cc2cc(O)c(O)cc2CN1 (configuration not stated) | > 50 µM | –
18 | NC(=O)c1cc2c3ccccc3nc-2c[nH]1 | 0.068 µM | –
19 | COC(=O)c1cc2cc(OC)c(OC)cc2cn1 | 10 µM | –
20 | COC(=O)c1cc2c3ccccc3n3c(=O)ccc(n1)c23 | 0.1 µM | –
21 | O=c1ccc2nccc3c4ccccc4n1c23 [CANTHIN-6-ONE] | 10 µM | –
22 | O=C(O)C1Cc2[nH]cnc2CN1 (configuration not stated) | > 50 µM | –

Source: ChEMBL document CHEMBL1122642, “Biomimetic approach to potential benzodiazepine receptor agonists and antagonists” (J Med Chem, 1984)
